Key:
[1] = molecular target: T1, Muscarinic acetylcholine receptor DM1 (Drosophila melanogaster, UniProt P16395); assay: Displacement of [3H]QNB from Drosophila melanogaster mAChR by scintillation counting
[2] = molecular target: T1, Muscarinic acetylcholine receptor DM1; assay: Displacement of [3H]AF-DX 384 from Drosophila melanogaster mAChR by scintillation counting
[3] = test system: Musca domestica; assay: Toxicity to Musca domestica (house fly) assessed as mortality at 75 ug/fly measured after 24 hr; type: functional
Procedure, shortened: (§1)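 Insecticide-susceptible adult female Musca (~25 mg) received PPP (2.5 µg/fly in 0.5 µL acetone, abdominal ventrum), then 90 min at room temperature. The compound (active ingredient) was given by intrathoracic injection in 0.22 µL water or 25-50% Me2SO/water. Mortality was scored at 0.5, 1.0, 1.5, 2.5 and 24 h.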

[4] = test system: Musca domestica; assay: Toxicity to Musca domestica (house fly) assessed as mortality at 75 ug/fly measured after 2.5 hr; type: functional; procedure, shortened: as §1
[5] = test system: Musca domestica; assay: Toxicity to Musca domestica (house fly) assessed as mortality at 75 ug/fly measured after 1.5 hr; type: functional; procedure, shortened: as §1
[6] = test system: Musca domestica; assay: Toxicity to Musca domestica (house fly) assessed as mortality at 75 ug/fly measured after 1 hr; type: functional; procedure, shortened: as §1
[7] = test system: Musca domestica; assay: Toxicity to Musca domestica (house fly) assessed as mortality at 75 ug/fly measured after 0.5 hr; type: functional; procedure, shortened: as §1
[8] = test system: Musca domestica; assay: Toxicity to Musca domestica (house fly) assessed as mortality at 25 ug/fly measured after 24 hr; type: functional; procedure, shortened: as §1
[9] = test system: Musca domestica; assay: Toxicity to Musca domestica (house fly) assessed as mortality at 25 ug/fly measured after 2.5 hr; type: functional; procedure, shortened: as §1
[10] = test system: Musca domestica; assay: Toxicity to Musca domestica (house fly) assessed as mortality at 25 ug/fly measured after 1.5 hr; type: functional; procedure, shortened: as §1
[11] = test system: Musca domestica; assay: Toxicity to Musca domestica (house fly) assessed as mortality at 25 ug/fly measured after 1 hr; type: functional; procedure, shortened: as §1
[12] = test system: Musca domestica; assay: Toxicity to Musca domestica (house fly) assessed as mortality at 25 ug/fly measured after 0.5 hr; type: functional; procedure, shortened: as §1
[13] = test system: Musca domestica; assay: Ex vivo inhibition of [3H]QNB binding in brain of Musca domestica (house fly) at 75 ug/fly measured after 24 hr; type: functional
Procedure, shortened: (§2)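 Adult female houseflies pretreated with PPP (2.5 µg/fly, topical in acetone, 90 min), then dosed by intrathoracic injection in 0.22 µL water or 25-50% Me2SO/water. Heads were taken 0.5 or 24 h later and homogenized (50 per batch) in 50 mM sodium phosphate pH 7.4. Filtrate (~800 µg protein) was bound with 0.5 nM [3H]QNB, 60 min, 25 °C. Values are relative to vehicle-treated flies; 6−8 measurements over two experiments.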

[14] = test system: Musca domestica; assay: Ex vivo inhibition of [3H]QNB binding in brain of Musca domestica (house fly) at 75 ug/fly measured after 0.5 hr; type: functional; procedure, shortened: as §2
[15] = test system: Musca domestica; assay: Ex vivo inhibition of [3H]QNB binding in brain of Musca domestica (house fly) at 25 ug/fly measured after 24 hr; type: functional; procedure, shortened: as §2
[16] = test system: Musca domestica; assay: Ex vivo inhibition of [3H]QNB binding in brain of Musca domestica (house fly) at 25 ug/fly measured after 0.5 hr; type: functional; procedure, shortened: as §2
[17] = test system: Musca domestica; assay: Toxicity to Musca domestica (house fly) assessed as mortality at 6.25 ug/fly measured after 24 hr; type: functional; procedure, shortened: as §1
[18] = test system: Musca domestica; assay: Toxicity to Musca domestica (house fly) assessed as mortality at 6.25 ug/fly measured after 2.5 hr; type: functional; procedure, shortened: as §1
[19] = test system: Musca domestica; assay: Toxicity to Musca domestica (house fly) assessed as mortality at 6.25 ug/fly measured after 1.5 hr; type: functional; procedure, shortened: as §1
[20] = test system: Musca domestica; assay: Toxicity to Musca domestica (house fly) assessed as mortality at 6.25 ug/fly measured after 1 hr; type: functional; procedure, shortened: as §1
[21] = test system: Musca domestica; assay: Toxicity to Musca domestica (house fly) assessed as mortality at 6.25 ug/fly measured after 0.5 hr; type: functional; procedure, shortened: as §1
[22] = test system: Musca domestica; assay: Toxicity to Musca domestica (house fly) assessed as mortality at 7.5 ug/fly measured after 24 hr; type: functional; procedure, shortened: as §1
[23] = test system: Musca domestica; assay: Toxicity to Musca domestica (house fly) assessed as mortality at 7.5 ug/fly measured after 2.5 hr; type: functional; procedure, shortened: as §1
[24] = test system: Musca domestica; assay: Toxicity to Musca domestica (house fly) assessed as mortality at 7.5 ug/fly measured after 1.5 hr; type: functional; procedure, shortened: as §1
[25] = test system: Musca domestica; assay: Toxicity to Musca domestica (house fly) assessed as mortality at 7.5 ug/fly measured after 1 hr; type: functional; procedure, shortened: as §1
[26] = test system: Musca domestica; assay: Toxicity to Musca domestica (house fly) assessed as mortality at 7.5 ug/fly measured after 0.5 hr; type: functional; procedure, shortened: as §1
[27] = molecular target: Muscarinic acetylcholine receptor DM1 (Drosophila melanogaster) (UniProt P16395); assay: Displacement of [3H]QNB from Drosophila melanogaster mAChR at 100000 nM by scintillation counting
Muscarinic acetylcholine receptor DM1 (Drosophila melanogaster), sequence (P16395 whole entry): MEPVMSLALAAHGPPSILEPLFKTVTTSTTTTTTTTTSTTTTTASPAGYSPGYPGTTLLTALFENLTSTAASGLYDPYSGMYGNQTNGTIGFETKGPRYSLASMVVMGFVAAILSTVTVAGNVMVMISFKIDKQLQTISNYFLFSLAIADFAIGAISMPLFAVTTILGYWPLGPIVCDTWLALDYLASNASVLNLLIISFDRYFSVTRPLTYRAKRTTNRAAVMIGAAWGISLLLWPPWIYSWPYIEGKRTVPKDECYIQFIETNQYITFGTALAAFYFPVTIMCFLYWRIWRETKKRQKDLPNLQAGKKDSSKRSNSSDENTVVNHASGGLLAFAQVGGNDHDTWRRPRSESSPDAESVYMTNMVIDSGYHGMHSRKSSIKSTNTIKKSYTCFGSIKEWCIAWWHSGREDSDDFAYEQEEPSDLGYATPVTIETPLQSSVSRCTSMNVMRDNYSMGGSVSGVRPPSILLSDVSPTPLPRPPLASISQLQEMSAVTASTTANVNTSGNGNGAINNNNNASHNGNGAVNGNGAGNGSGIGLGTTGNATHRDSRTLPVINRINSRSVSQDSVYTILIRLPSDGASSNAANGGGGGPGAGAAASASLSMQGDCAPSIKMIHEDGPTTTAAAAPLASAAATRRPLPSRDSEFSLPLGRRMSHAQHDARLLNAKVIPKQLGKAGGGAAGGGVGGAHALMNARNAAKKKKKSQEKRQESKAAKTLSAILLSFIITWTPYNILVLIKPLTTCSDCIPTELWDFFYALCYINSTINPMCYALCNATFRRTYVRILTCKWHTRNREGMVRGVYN

[28] = molecular target: Muscarinic acetylcholine receptor DM1 (Drosophila melanogaster) (UniProt P16395); assay: Displacement of [3H]AF-DX 384 from Drosophila melanogaster mAChR at 100000 nM by scintillation counting
[29] = test system: Musca domestica; assay: Ex vivo inhibition of [3H]QNB binding in brain of Musca domestica (house fly) at 7.5 ug/fly measured after 24 hr; type: functional; procedure, shortened: as §2
[30] = test system: Musca domestica; assay: Ex vivo inhibition of [3H]QNB binding in brain of Musca domestica (house fly) at 7.5 ug/fly measured after 0.5 hr; type: functional; procedure, shortened: as §2

T1 sequence (P16395 whole entry): as above

| Structure (SMILES) | Ki [1] [nM] | Ki [2] [nM] | Activity [3] [%] | Activity [4] [%] | Activity [5] [%] | Activity [6] [%] | Activity [7] [%] | Activity [8] [%] | Activity [9] [%] | Activity [10] [%] | Activity [11] [%] | Activity [12] [%] | other results |
| --- | --- | --- | --- | --- | --- | --- | --- | --- | --- | --- | --- | --- | --- |
| CN1[C@@H]2CC[C@H]1C[C@@H](OC(=O)N1Cc3ccccc3NC1=O)C2 | 640 | 570 | 7 | 17 | 23 | 43 | 70 | 0 | 0 | 10 | 17 | 23 |  |
| Cc1noc(C2CN3CCC2CC3)n1 (centres undefined) | 1320 | 1330 | 13 | 33 | 60 | 83 | 100 | 3 | 3 | 13 | 20 | 47 | inhibition (INH) [13]: 16%; inhibition (INH) [14]: 80%; inhibition (INH) [15]: 9%; inhibition (INH) [16]: 49% |
| CCCN(CCC)CC1CCCCN1CCNC(=O)N1c2ccccc2C(=O)Nc2cccnc21 (centres undefined) | 4.8 | 6.1 |  |  |  |  |  |  |  |  |  |  | Activity [17]: 3%; Activity [18]: 3%; Activity [19]: 3%; Activity [20]: 3%; Activity [21]: 30% |
| C[C@H](C1=C(CCN(C)C)Cc2ccccc21)c1ccccn1 | 510 | 660 | 23 | 97 | 100 | 100 | 100 | 3 | 17 | 40 | 70 | 100 | inhibition (INH) [13]: 28%; inhibition (INH) [14]: 81%; inhibition (INH) [15]: 0%; inhibition (INH) [16]: 41%; Activity [22]: 0%; Activity [23]: 0%; Activity [24]: 0%; Activity [25]: 0%; Activity [26]: 10% |
| CCOC(=O)c1c(C)[nH]c2ccc3c(c12)CN1CCc2cc(OC)ccc2C1O3 (centres undefined) | 1030 | 1430 |  |  |  |  |  | 13 | 13 | 13 | 13 | 20 |  |
| O=[N+]([O-])/N=C1\NCCN1Cc1ccc(Cl)nc1 |  |  |  |  |  |  |  |  |  |  |  |  | inhibition [27]: 1%; inhibition [28]: 3% |
| C[N+]1(C)CCC(OC(=O)C(c2ccccc2)c2ccccc2)CC1.[I-] [4-DAMP] | 15 | 18 | 33 | 60 | 57 | 67 | 100 | 10 | 20 | 40 | 47 | 60 | inhibition (INH) [15]: 59%; inhibition (INH) [16]: 92%; inhibition (INH) [29]: 49%; inhibition (INH) [30]: 79%; Activity [22]: 7%; Activity [23]: 3%; Activity [24]: 7%; Activity [25]: 10%; Activity [26]: 10% |
| Cc1ccc(C[N+](C)(C)C)o1 [5-METHYLFURMETHIODIDE] | 14900 | 12300 |  |  |  |  |  |  |  |  |  |  |  |
| CC(=O)OC1CN2CCC1CC2 (centres undefined) [ACECLIDINE] | 130000 | 114000 | 3 | 10 | 27 | 30 | 100 | 0 | 3 | 3 | 3 | 33 |  |
| CC#CCOC(=O)C1=CCCN(C)C1 [ARECAIDINE BUT-2-YNYL ESTER] | 1500 | 1560 | 4 | 8 | 9 | 9 | 10 | 3 | 3 | 3 | 3 | 3 |  |
| C#CCOC(=O)C1=CCCN(C)C1 [ARECAIDINE PROPARGYL ESTER] | 4490 | 5200 | 87 | 100 | 100 | 100 | 100 | 0 | 0 | 0 | 0 | 17 |  |
| CCOP(=O)(OCC)Oc1nc(Cl)c(Cl)cc1Cl [CHLORPHRIFOS OXON] | > 100000 | > 100000 |  |  |  |  |  |  |  |  |  |  | inhibition [27]: 17%; inhibition [28]: 29% |
| O=[N+]([O-])NC1=NCCN1Cc1ccc(Cl)nc1 [IMIDACLOPRID] | > 100000 | > 100000 |  |  |  |  |  |  |  |  |  |  |  |
| COc1ccccc1CNCCCCCCNCCCCCCCCNCCCCCCNCc1ccccc1OC.Cl.Cl.Cl.Cl [METHOCTRAMINE HYDROCHLORIDE] | 2850 | 3860 |  |  |  |  |  | 100 | 100 | 100 | 100 | 100 | Activity [22]: 3%; Activity [23]: 0%; Activity [24]: 0%; Activity [25]: 10%; Activity [26]: 17% |
| C[N+]1(C)[C@@H]2CC[C@H]1C[C@@H](OC(=O)C(CO)c1ccccc1)C2.O=[N+]([O-])[O-] (some centres undefined) [METHYLATROPINE NITRATE] | 2.4 | 1.8 | 7 | 20 | 20 | 23 | 23 | 13 | 7 | 7 | 7 | 17 |  |
| CCN(CC)CC1CCCCN1CC(=O)N1c2ccccc2C(=O)Nc2cccnc21 (centres undefined) [OTENZEPAD] | 1220 | 1380 |  |  |  |  |  |  |  |  |  |  | Activity [17]: 3%; Activity [18]: 10%; Activity [19]: 10%; Activity [20]: 10%; Activity [21]: 17% |
| O=C1CCCN1CC#CCN1CCCC1 [OXOTREMORINE] | 19400 | 21500 |  |  |  |  |  |  |  |  |  |  |  |
| CCOP(=O)(OCC)Oc1ccc([N+](=O)[O-])cc1 [PARAOXON] | > 100000 | > 100000 |  |  |  |  |  |  |  |  |  |  | inhibition [27]: 0%; inhibition [28]: 13% |
| CC[C@@H]1C(=O)OC[C@@H]1Cc1cncn1C [PILOCARPINE] |  |  | 7 | 7 | 10 | 23 | 67 | 0 | 0 | 0 | 0 | 3 |  |
| CN1CCN(CC(=O)N2c3ccccc3C(=O)Nc3cccnc32)CC1 [PIRENZEPINE] | 430 | 390 | 10 | 13 | 20 | 27 | 27 | 7 | 7 | 7 | 7 | 20 |  |
| Br.CN1[C@@H]2C[C@@H](OC(=O)[C@H](CO)c3ccccc3)C[C@H]1[C@@H]1O[C@@H]12.O.O.O [SCOPOLAMINE HYDROBROMIDE] |  |  | 0 | 0 | 0 | 3 | 20 | 3 | 3 | 3 | 3 | 10 |  |
